We go through one compound from ChEMBL document CHEMBL3745677, “Discovery of 6-(4-{[5-Cyclopropyl-3-(2,6-dichlorophenyl)isoxazol-4-yl]methoxy}piperidin-1-yl)-1-methyl-1H-indole-3-carboxylic Acid: A Novel FXR Agonist for the Treatment of Dyslipidemia” (J Med Chem, 2015).

Data set [1] in a line: Initial plasma concentration in Sprague-Dawley rat at 1 mg/kg, iv by LC-MS/MS analysis. In kind it is ADME, organism-based. In short, it runs like this:
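Intravenous dose given in 5% Solutol / 5% EtOH in saline (1 mg/kg rat and dog, 0.91 mpk monkey). Plasma samples collected and analyzed by LC-MS/MS; parameters reported as mean ± SD, N=2-3.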

The nature of data set [2]: Cmax in Sprague-Dawley rat at 3 mg/kg, po by LC-MS/MS analysis. In kind it is ADME, organism-based. Also noted: dose 3 mg/kg, route oral. As to conditions: in vivo. The gist of the method:
(§1)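 Sprague Dawley rats, Beagle dogs and Cynomolgus monkeys were dosed IV at 1 mg/kg (rat, dog) or 0.91 mpk (monkey) in 5% Solutol/5% EtOH in saline. Oral/nasogastric dosing was 3 mpk in 1.0% CMC/0.25% PS80/0.05% antifoam in purified water. Samples were processed to plasma and analysed by LC-MS/MS; values are mean ± SD, N=2-3.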

Data set [3] concerns the target T1, Mineralocorticoid receptor (Homo sapiens, UniProt P08235).
T1 sequence (P08235 whole entry): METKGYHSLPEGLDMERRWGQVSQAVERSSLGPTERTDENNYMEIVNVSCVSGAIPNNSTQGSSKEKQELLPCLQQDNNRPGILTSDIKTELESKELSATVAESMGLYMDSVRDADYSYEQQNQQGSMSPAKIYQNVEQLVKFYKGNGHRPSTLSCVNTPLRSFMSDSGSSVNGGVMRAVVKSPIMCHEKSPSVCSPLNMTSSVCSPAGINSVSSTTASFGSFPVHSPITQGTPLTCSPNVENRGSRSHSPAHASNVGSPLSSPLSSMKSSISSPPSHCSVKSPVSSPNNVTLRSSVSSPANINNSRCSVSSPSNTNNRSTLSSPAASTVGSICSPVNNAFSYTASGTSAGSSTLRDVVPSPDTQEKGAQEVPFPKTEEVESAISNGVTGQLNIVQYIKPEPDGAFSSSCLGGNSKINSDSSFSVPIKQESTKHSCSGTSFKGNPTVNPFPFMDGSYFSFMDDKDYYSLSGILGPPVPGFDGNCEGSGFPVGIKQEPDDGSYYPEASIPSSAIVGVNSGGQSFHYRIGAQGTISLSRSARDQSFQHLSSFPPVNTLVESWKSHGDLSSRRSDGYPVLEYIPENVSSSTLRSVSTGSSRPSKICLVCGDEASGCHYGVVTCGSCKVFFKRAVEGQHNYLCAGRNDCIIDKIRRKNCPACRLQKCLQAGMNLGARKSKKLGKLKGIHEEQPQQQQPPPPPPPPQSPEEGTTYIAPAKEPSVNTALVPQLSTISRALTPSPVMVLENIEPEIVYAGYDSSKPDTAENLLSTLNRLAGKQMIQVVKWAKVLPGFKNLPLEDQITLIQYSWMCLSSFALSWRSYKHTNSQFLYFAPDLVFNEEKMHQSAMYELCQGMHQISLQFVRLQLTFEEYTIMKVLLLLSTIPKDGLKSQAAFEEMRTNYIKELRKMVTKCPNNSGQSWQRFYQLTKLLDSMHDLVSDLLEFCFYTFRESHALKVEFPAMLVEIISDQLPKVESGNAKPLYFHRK
The data set is described as follows: Agonist activity at mineralocorticoid receptor (unknown origin) expressed in HEK293 cells assessed as transcriptional activation. In kind it is cell-based.

For data set [4], the system named is Mus musculus. Nature of the data set: Antidyslipidemic activity in western-diet fed mouse expressing LDL-receptor (-/-) assessed as decrease in triglyceride level at 3 mg/kg qd for a week administered via gavage […]. In kind it is functional. As to conditions: po. The gist of the method: (§2)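 Male LDLR null mice, six per group, were gavaged once daily for one week with compound (in situ sodium salt) or vehicle (5% Solutol, 5% EtOH, 1% wt/v CMC) at 5 mL/kg. On day 7 they were bled by cardiac puncture under CO2 anaesthesia. Serum cholesterol and triglycerides were measured enzymatically on a clinical chemistry analyser (mean ± SD, n=6). ED50 was obtained by nonlinear regression.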

The subject of data set [5] is Mus musculus. The data set is described as follows: Antidyslipidemic activity in western-diet fed mouse expressing LDL-receptor (-/-) assessed as decrease in triglyceride level at 30 mg/kg qd for a week administered via gavage […]. In kind it is functional. As to conditions: po. In short, it runs like this:
as §2

A short description of data set [6]: AUC (0 to 24 hrs) in beagle dog at 3 mg/kg, po by LC-MS/MS analysis. On the set-up: dose 3 mg/kg, time < 24 hr, route oral. In kind it is ADME, organism-based, Canis lupus familiaris. As to conditions: in vivo. The gist of the method: as §1
Data set [7] is described as follows: Oral bioavailability in cynomolgus monkey at 3 mg/kg by LC-MS/MS analysis. In kind it is ADME, organism-based, Macaca fascicularis. As to conditions: in vivo. In short, it runs like this: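 Bioavailability calculated from a 3 mpk oral/nasogastric dose (1.0% CMC/0.25% PS80/0.05% antifoam in water) against a 0.91 mpk IV dose (5% Solutol/5% EtOH in saline). Plasma analyzed by LC-MS/MS; mean ± SD, N=2-3.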

Data set [8] deals with T2, Androgen receptor (Homo sapiens, UniProt P10275).
T2 sequence (P10275 whole entry): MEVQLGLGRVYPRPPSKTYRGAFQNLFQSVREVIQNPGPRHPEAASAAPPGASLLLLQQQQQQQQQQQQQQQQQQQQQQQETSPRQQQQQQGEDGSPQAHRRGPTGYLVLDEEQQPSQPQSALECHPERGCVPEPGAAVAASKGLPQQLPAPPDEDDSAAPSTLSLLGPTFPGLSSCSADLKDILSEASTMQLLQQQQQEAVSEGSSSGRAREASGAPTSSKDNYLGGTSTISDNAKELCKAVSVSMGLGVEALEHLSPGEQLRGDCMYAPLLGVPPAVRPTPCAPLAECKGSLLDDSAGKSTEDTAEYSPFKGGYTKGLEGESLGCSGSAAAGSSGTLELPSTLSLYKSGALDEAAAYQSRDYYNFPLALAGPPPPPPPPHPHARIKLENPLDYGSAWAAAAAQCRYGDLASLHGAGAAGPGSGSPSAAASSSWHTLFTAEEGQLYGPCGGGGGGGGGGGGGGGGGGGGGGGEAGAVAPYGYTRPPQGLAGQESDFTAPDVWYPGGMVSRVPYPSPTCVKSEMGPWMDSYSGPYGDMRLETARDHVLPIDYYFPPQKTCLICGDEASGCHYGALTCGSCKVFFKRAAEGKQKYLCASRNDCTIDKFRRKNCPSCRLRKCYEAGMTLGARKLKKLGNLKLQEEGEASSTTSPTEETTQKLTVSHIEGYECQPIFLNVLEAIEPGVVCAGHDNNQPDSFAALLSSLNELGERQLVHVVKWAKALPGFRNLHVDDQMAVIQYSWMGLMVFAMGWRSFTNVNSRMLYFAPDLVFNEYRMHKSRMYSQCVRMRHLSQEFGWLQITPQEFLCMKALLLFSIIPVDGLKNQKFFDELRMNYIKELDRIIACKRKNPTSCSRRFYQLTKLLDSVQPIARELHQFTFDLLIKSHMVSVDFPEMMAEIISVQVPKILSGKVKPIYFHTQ
Nature of the data set: Agonist activity at androgen receptor (unknown origin) expressed in HEK293 cells assessed as transcriptional activation. In kind it is cell-based.

Broadly, the Cmax is the maximum level reached in the sampled fluid or tissue. The term EC50 denotes the concentration that produces a half-maximal response. One may read the inhibition in vivo as the change of the read-out against control, counted positive when it falls. The term AUC(0-t) denotes exposure summed from dosing to a finite time, without extrapolation to infinity. Broadly, the bioavailability is dose-corrected exposure relative to a reference, in per cent. On to `Cn1cc(C(=O)O)c2ccc(N3CCC(OCc4c(-c5c(Cl)cccc5Cl)noc4C4CC4)CC3)cc21` [TERN-101], for which the C0 in data set [1] came to 2530 ng/mL. This compound also showed a Cmax in data set [2] of 130 ng/mL. Moreover, the concentration for a half-maximal effect (EC50) in data set [3] and in data set [8] was > 10 µM throughout. For the same compound, the inhibition in vivo at 3 mg/kg in data set [4] was found to be 46%. In addition, the inhibition in vivo at 30 mg/kg in data set [5] turned out to be 83%. Moreover, the AUC(0-t) at 24 h in data set [6] was 4690 ng·h/mL. This compound also gave a bioavailability in data set [7] of 24%.
